These results are taken from ChEMBL document CHEMBL4513216, “Probing the Open Global Health Chemical Diversity Library for Multistage-Active Starting Points for Next-Generation Antimalarials” (ACS Infect Dis, 2020).

This data set in a line: Toxicity liver stage against HepG2, at 10uM. Format: cell-based. On the set-up: test concentration 10 uM, cell line HepG2-A16-CD81EGFP. As to conditions: human, HepG2-A16-CD81EGFP cells; read-out: INHIBITION
An outline of the steps: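 Uninfected HepG2-A16-CD81EGFP cells, 3 × 10^3 per well, 1536-well, plated on prespotted compound at 10 μM final, parasite-free screening media added to match infected plates; puromycin 10 μM positive, DMSO 0.5% negative; run in parallel with 48 h PbLuc assay at 37 °C, 5% CO2; viability by CellTiter-Glo luminescence, normalized to controls.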
As for `Cc1ccc(C(=O)NCCCN2CCOCC2)c(Cl)c1`, the cytotoxicity at 10 µM is -12.5%. Next, `COC(=O)[C@H]1CN(C(C)=O)CCN1C(C)=O`: -3.31%. `O=C(NCc1ccccc1)[C@@H]1Cc2[nH]cnc2CN1CC1CC1`: the cytotoxicity at 10 µM came to 3.17%. To `CN1CCN(C(=O)c2cc3sccc3n2Cc2ccccc2F)CC1` belongs 1.94%; to `COCc1ncn2c1CN(S(=O)(=O)c1cccc(F)c1)CC2`, 4.06%.

For the compound `CN(Cc1cn2c(n1)CN(C(=O)c1cccnc1)CC2)Cc1ccco1`, the cytotoxicity at 10 µM is -2.19%. Take `O=C(NCCCN1CCCC1=O)c1nc(-c2ccc3[nH]ccc3c2)no1`: the cytotoxicity at 10 µM is -3.43%. In the case of `CCC(=O)N1CCC2(COCc3c(C)nc(N(C)C)nc32)C1` (stereo not drawn), the cytotoxicity at 10 µM was -31.5%. Regarding `O=C1CCC2(CCCN(c3ncc(F)cn3)CC2)N1CC1CC1` (stereo not drawn), the cytotoxicity at 10 µM is -0.291%. Next, `O=c1[nH]cc(N2CCOCC2)c(=O)[nH]1`: 6.36%; `COCC(=O)N1CCCC(c2csc(NC(C)=O)n2)C1` (stereo not drawn): -17.2%. For the compound `CC(=O)N1CCC(c2ccnc(Nc3ccc(C)cn3)n2)C1` (stereo not drawn), the cytotoxicity at 10 µM is -16.7%.

In the case of `Cc1cc(CN2CCN(C(C)C(=O)NCc3cccs3)CC2)no1` (stereo not drawn), the cytotoxicity at 10 µM is -0.335%. To `Cc1ccc(CN(C(=O)NCC2CCCO2)C2CC2)o1` (stereo not drawn) belongs -151%.

As for `O=C(CCC(=O)N1CCOCC1c1ccccc1)c1cccs1` (stereo not drawn), the cytotoxicity at 10 µM is -1.26%.

As for `Cc1ccccc1C(=O)NCCC(=O)NS(=O)(=O)c1cccnc1`, the cytotoxicity at 10 µM is -11.6%. To `CCc1n[nH]c(NC(=O)c2ccc(Cl)cn2)c1Br` belongs -5.37%; to `CCCN(Cc1ccccc1O)S(=O)(=O)N(C)CC`, 10.2%; to `O=C(NCCOc1ccc(Cl)cn1)NCCc1ccccn1`, 7.95%.

As to `Cc1nn(C)c(C)c1C1CCCN1CCCC#N` (stereo not drawn), the cytotoxicity at 10 µM is -0.699%. For `COCCC(=O)N1CCC(Nc2ncc(Br)cn2)CC1`, the cytotoxicity at 10 µM was -2.46%. To `O=C(NCC(O)c1ccc(F)cc1F)c1ccccc1F` (stereo not drawn) belongs 13.9%; to `CC(=O)c1ccc(NC(=O)NC(C)c2ccc3c(c2)CC(=O)N3)cc1` (stereo not drawn), -8.03%.

As for `CCc1ncncc1C(=O)NCCNC(=O)c1ccc(C)c(F)c1`, the cytotoxicity at 10 µM came to 7.67%. To `O=C(C1CC1)N1CCN(C(=O)C2CC(=O)N(c3ccccc3Br)C2)CC1` (stereo not drawn) belongs 12.8%; to `Cc1csc(NC(=O)CN2CCc3nn(C)c(=O)cc3C2)n1`, -0.995%; to `NC(=O)CSc1ccccc1NC(=O)CC1C=CCC1` (stereo not drawn), -131%.

`Cc1cc(C)c2c(c1)C(NC(=O)CSCc1ccncc1)CCO2` (stereo not drawn): the cytotoxicity at 10 µM amounted to 4.17%.

As for `Cc1ccccc1OCCN1CCCC1CS(N)(=O)=O` (stereo not drawn), the cytotoxicity at 10 µM was 18.3%.

For `OCCCNC1CCc2cc3c(cc21)OCCO3` (stereo not drawn), the cytotoxicity at 10 µM was -5.93%. Next, `Cc1cc(C)cc(OCC(=O)N2CCCC2)c1`: 5.04%. For `CN(C)CCN(C)C(=O)Nc1cc(F)cc(N2CCCC2)c1`, the cytotoxicity at 10 µM was -2.22%.

On to `CC(=O)NS(=O)(=O)c1ccc2c(c1)N(C)CCC2`, for which the cytotoxicity at 10 µM is -0.89%. Take `c1csc(CNc2ccccc2Cn2cncn2)c1`: the cytotoxicity at 10 µM is 11.5%. Next, `O=C(Cc1ccc(Cl)cc1)N1CCC(O)(C(F)(F)F)C1` (stereo not drawn): -12.3%; `O=C(NCCc1nnc2n1CCCCC2)N1CCC2(CCCC2)CC1`: -7.94%; `O=C(c1cn(-c2ccccc2Cl)nn1)N1CCCSCC1`: -4.26%. Next, `Cn1nccc1-c1ncc(-c2cc(C(=O)O)n(CC3CC3)c2)cn1`: 1.55%; `CN1CCN(Cc2cnn(-c3ccccc3Cl)c2)[C@H]2CS(=O)(=O)C[C@H]21`: 6.19%. Next, `Oc1ccccc1-c1cc(-c2nc(C3CC3)n[nH]2)[nH]n1`: 0.45%; `CCc1nnc(CNC(=O)CCC2CCCN(C)C2)s1` (stereo not drawn): -148%. Consider `Cc1nc(C2CCNCC2)cc(N2CCOc3ccccc3C2)n1`, for which the cytotoxicity at 10 µM was -2.3%.

For `CCc1cc(N2CCC(F)(F)CC2)n2nc(C)c(C)c2n1`, the cytotoxicity at 10 µM was -6.42%.

As to `Cc1[nH]nc(CCC(=O)NCC2CCN(C3CCCCC3)C2)c1C` (stereo not drawn), the cytotoxicity at 10 µM is -5.08%. On to `COc1cccc(CN2CCC(O)(c3ccc(C)cn3)CC2)c1OC`, for which the cytotoxicity at 10 µM was -107%. Next, `CCCn1cc(NC(=O)c2cccc(CN3CC=CC3)c2)nn1`: -147%. To `CC(C)c1ccc(CN2CCCC3(CC2)CN(C)C(=O)O3)cc1` (stereo not drawn) belongs -3.44%; to `CNC(=O)c1cc(-n2ccnc2-c2cnc(N(C)C)nc2)ccc1OC`, -6.91%. To `CCc1nc(N)nc(N2CCCC3(CCN(C)CC3)CC2)c1C` belongs -179%. Turning to `Cc1ccc2cc(CN(C)Cc3nccs3)c(=O)[nH]c2c1`, the cytotoxicity at 10 µM is 2.91%. To `CC(C)C[C@H](NC(=O)c1cc(-c2cccn2C)n[nH]1)C(N)=O` belongs 3.7%. To `CC(C)N(C)CC(=O)N(C)C(c1cccc(F)c1)c1ccccn1` (stereo not drawn) belongs -6.14%. To `Cc1nn(CC(C)C)c(N(C)C)c1CNCc1ccc(CO)c(F)c1` belongs -14.4%. Regarding `c1cnnc(N2CCCC2CNCc2cscn2)c1` (stereo not drawn), the cytotoxicity at 10 µM was -5.78%. In the case of `CCC(C)NC(=O)CS(=O)(=O)Cc1cc(Cl)c2c(c1)OCCCO2` (stereo not drawn), the cytotoxicity at 10 µM was 2.19%. With `Cc1nn(C)c(N(C)C)c1CNCc1ccc(Cn2cncn2)cc1`, the cytotoxicity at 10 µM is -6.94%. To `O=C(NCc1nncn1-c1ccccc1)C1CCCCC1` belongs -22.1%.

With `CN(C)c1ncccc1CNS(=O)(=O)c1ccc(F)cc1F`, the cytotoxicity at 10 µM is -3%. For the compound `Cc1nc(CN(C)C2CCN(Cc3nnc(C4CC4)o3)C2)no1` (stereo not drawn), the cytotoxicity at 10 µM is -5%. On to `FC(F)CN1CCOC(Cn2cccn2)C1` (stereo not drawn), for which the cytotoxicity at 10 µM is -9.94%. To `Cc1nn(C)c(C)c1C1CCCN1Cc1nc2ccccc2n1C` (stereo not drawn) belongs -14.4%. Next, `O=C(NCCC(=O)N1CCCc2ccccc21)c1c(F)cccc1F`: -14.5%. Next, `CCCc1ccc(C(=O)N2CCn3c(nnc3C(C)C)C2)cc1`: 9.83%.

`CCc1nnsc1C(=O)N1CCCN(Cc2cnn(CC)c2)CC1`: the cytotoxicity at 10 µM was -1.76%. For `O=C(c1c[nH]cn1)N1CCCn2c(CN3CCCCC3)nnc2C1`, the cytotoxicity at 10 µM is -3.03%. Next, `COCCN1CCC2(COCCN(C(=O)Cc3cccs3)C2)C1` (stereo not drawn): 4.29%; `O=C1COC2(CCN(Cc3ccncc3)CC2)CN1`: -1.81%; `O=C(Nc1cccnc1)[C@H]1COC[C@H]2CN(C3CCCC3)C[C@H]21`: -20.1%. As to `CCCS(=O)(=O)N1Cc2nccn2CC(CN(C)C)C1` (stereo not drawn), the cytotoxicity at 10 µM was -106%. To `Cc1nn(C)c(N(C)C)c1CNCC(O)COc1ccccc1` (stereo not drawn) belongs -0.0582%; to `Cc1nc(CN2C(=O)CC[C@@H]3[C@H]2CCN3C2CCOC2)cs1` (stereo partly drawn), -141%; to `O=C(O)c1cc(C=Cc2ccc3ccccc3c2)ncn1`, -13.6%. Consider `CCN(CCSc1ccccc1)C(=O)c1cn(C2CCC(N)CC2)nn1` (stereo not drawn), for which the cytotoxicity at 10 µM was -2.93%.
